According to ChEMBL document CHEMBL1140571, “New 1,8-naphthyridine and quinoline derivatives as CB2 selective agonists” (Bioorg Med Chem Lett, 2007):

How the values were obtained:
[1] = target: Cannabinoid receptor 1 (Homo sapiens, UniProt P21554); assay: biochemical; type: cell-based, HEK293
[2] = target: Cannabinoid receptor 2 (Homo sapiens, UniProt P34972); assay: Displacement of [3H]CP-55940 from human recombinant CB2 receptor expressed in HEK293 cells; type: cell-based
[3] = organism: Homo sapiens; assay: Selectivity for human CB2 over human CB1
[4] = system: Mus musculus; assay: Antinociceptive activity in Swiss Albino mouse assessed as licking latency time at 10 mg/kg, po after 15 mins by hot plate test; type: functional
Method in brief: (§1)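 Mice held at 22 ± 1 °C on a 12 h light/dark cycle and given oral doses in CMC vehicle. In the hot-plate test the container was kept at 52.5 ± 0.1 °C and the endpoint was licking of the fore or hind paws, timed before dosing and after it. Pretest scorers below 12 s or above 18 s were rejected. Cut-off 45 s. AM630 0.6 mg/kg po given simultaneously. Mean ± SEM, ANOVA with Fisher PLSD, P<0.05.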

[5] = system: Mus musculus; assay: Antinociceptive activity in Swiss Albino mouse assessed as licking latency time at 50 mg/kg, po in presence of CB2 antagonist AM630 after 45 mins; type: functional
Method in brief: as §1

[6] = system: Mus musculus; assay: Antinociceptive activity in Swiss Albino mouse assessed as licking latency time at 50 mg/kg, po after 30 mins by hot plate test; type: functional
Method in brief: as §1

[7] = system: Mus musculus; assay: Effect on motor coordination in Swiss Albino mouse at 50 mg/kg, po after 45 mins by rotarod test; type: organism-based; parameters: dose 50 mg/kg, route oral; conditions: in vivo, 0.75 h
Method in brief: (§2)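 Mice were dosed orally in CMC vehicle and tested on a rotarod with a 3 cm diameter non-slip rotating rod, counting falls before dosing and at 15, 30 and 45 min after. Pretest scorers below 3 or above 6 falls were rejected. Ten mice per group. Mean ± SEM, ANOVA with Fisher PLSD, P<0.05.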

[8] = system: Mus musculus; assay: Antinociceptive activity in Swiss Albino mouse assessed as licking latency time at 30 mg/kg, po after 45 mins by hot plate test; type: functional
Method in brief: as §1

[9] = system: Mus musculus; assay: Antinociceptive activity in Swiss Albino mouse assessed as licking latency time at 10 mg/kg, po after 30 mins by hot plate test; type: functional
Method in brief: as §1

[10] = system: Mus musculus; assay: Antinociceptive activity in Swiss Albino mouse assessed as licking latency time at 50 mg/kg, po after 15 mins by hot plate test; type: functional
Method in brief: as §1

[11] = system: Mus musculus; assay: Antinociceptive activity in Swiss Albino mouse assessed as licking latency time at 50 mg/kg, po after 45 mins by hot plate test; type: functional
Method in brief: as §1

[12] = system: Mus musculus; assay: Antinociceptive activity in Swiss Albino mouse assessed as licking latency time at 10 mg/kg, po after 45 mins by hot plate test; type: functional
Method in brief: as §1

[13] = system: Mus musculus; assay: Antinociceptive activity in Swiss Albino mouse assessed as licking latency time at 50 mg/kg, po in presence of CB2 antagonist AM630 after 30 mins; type: functional
Method in brief: as §1

[14] = system: Mus musculus; assay: Effect on Swiss Albino mouse assessed as licking latency time at 0.06 mg/kg, po after 45 mins by hot plate test; type: functional
[15] = system: Mus musculus; assay: Antinociceptive activity in Swiss Albino mouse assessed as licking latency time at 50 mg/kg, po in presence of CB2 antagonist AM630 after 15 mins; type: functional
Method in brief: as §1

[16] = system: Mus musculus; assay: Effect on motor coordination in Swiss Albino mouse at 50 mg/kg, po after 30 mins by rotarod test; type: organism-based; parameters: dose 50 mg/kg, route oral; conditions: in vivo, 0.5 h
Method in brief: as §2

[17] = system: Mus musculus; assay: Effect on Swiss Albino mouse assessed as licking latency time at 0.06 mg/kg, po after 15 mins by hot plate test; type: functional
[18] = system: Mus musculus; assay: Effect on Swiss Albino mouse assessed as licking latency time at 0.06 mg/kg, po after 30 mins by hot plate test; type: functional
[19] = system: Mus musculus; assay: Antinociceptive activity in Swiss Albino mouse assessed as licking latency time at 30 mg/kg, po after 15 mins by hot plate test; type: functional
Method in brief: as §1

[20] = system: Mus musculus; assay: Antinociceptive activity in Swiss Albino mouse assessed as licking latency time at 30 mg/kg, po after 30 mins by hot plate test; type: functional
Method in brief: as §1

[21] = system: Mus musculus; assay: Effect on motor coordination in Swiss Albino mouse at 50 mg/kg, po after 15 mins by rotarod test; type: organism-based; parameters: dose 50 mg/kg, route oral; conditions: in vivo, 0.25 h
Method in brief: as §2

Chain of Cannabinoid receptor 1 (P21554 whole entry): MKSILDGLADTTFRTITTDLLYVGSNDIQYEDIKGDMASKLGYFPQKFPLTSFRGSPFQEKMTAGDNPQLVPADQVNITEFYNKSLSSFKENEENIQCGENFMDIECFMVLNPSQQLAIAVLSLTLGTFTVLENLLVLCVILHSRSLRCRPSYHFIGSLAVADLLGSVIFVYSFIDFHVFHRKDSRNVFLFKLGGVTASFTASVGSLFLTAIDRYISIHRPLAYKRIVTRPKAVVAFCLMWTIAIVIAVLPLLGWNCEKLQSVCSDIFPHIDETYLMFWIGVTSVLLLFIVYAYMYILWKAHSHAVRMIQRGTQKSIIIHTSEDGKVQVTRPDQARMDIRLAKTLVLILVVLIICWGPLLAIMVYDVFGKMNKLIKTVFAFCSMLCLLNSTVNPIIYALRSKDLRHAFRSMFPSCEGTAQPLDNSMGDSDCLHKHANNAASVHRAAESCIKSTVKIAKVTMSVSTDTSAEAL
Chain of Cannabinoid receptor 2 (P34972 whole entry): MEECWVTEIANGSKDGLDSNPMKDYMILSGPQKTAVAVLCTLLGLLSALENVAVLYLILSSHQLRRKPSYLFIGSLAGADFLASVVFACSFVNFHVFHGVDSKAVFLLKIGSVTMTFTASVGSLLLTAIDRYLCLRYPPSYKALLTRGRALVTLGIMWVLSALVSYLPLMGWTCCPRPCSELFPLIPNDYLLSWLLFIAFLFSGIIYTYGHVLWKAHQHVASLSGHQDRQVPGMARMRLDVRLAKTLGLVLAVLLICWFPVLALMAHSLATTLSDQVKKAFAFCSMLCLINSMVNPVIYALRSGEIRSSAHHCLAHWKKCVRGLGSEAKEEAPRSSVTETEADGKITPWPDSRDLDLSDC

Compound | Ki [1] | Ki [2] | Ratio Ki [3] | further results
CN(C)c1ccc2c(=O)c(C(=O)NC3CCCCC3)cn(CCN3CCOCC3)c2n1 | > 5.6 µM | 0.094 µM |  | 
CCCCCCC(C)(C)c1cc(O)c2c(c1)OC(C)(C)[C@@H]1CC=C(CO)C[C@@H]21 | 0.00018 µM |  |  | 
COc1ccc2c(=O)c(C(=O)NC3CCCCC3)cn(Cc3ccccc3)c2c1 |  | 0.079 µM |  | 
COc1ccc2c(=O)c(C(=O)NC3CCCCC3)cn(Cc3ccccc3)c2n1 | 0.56 µM | 0.011 µM | 51 | Activity [4]: 17.1 s; Activity [5]: 17.6 s; Activity [6]: 22.5 s; Activity [7]: 0.2; Activity [8]: 17.4 s; Activity [9]: 18.5 s; Activity [10]: 19.2 s; Activity [11]: 18.2 s; Activity [12]: 16.7 s; Activity [13]: 19.2 s; Activity [14]: 16.3 s; Activity [15]: 18.1 s; Activity [16]: 0.2; Activity [17]: 16.6 s; Activity [18]: 18 s; Activity [19]: 16.6 s; Activity [20]: 19.5 s; Activity [21]: 0.7
O=c1c2cn(Cc3ccccc3)c3cc(Cl)ccc3c-2nn1C1CCCCC1 | 0.56 µM | 1.64 µM | 0.34 | 
O=c1c2cn(CCN3CCOCC3)c3ccccc3c-2nn1C1CCCCC1 | > 5.6 µM | > 7.9 µM |  | 
CCCCC/C=C\C/C=C\C/C=C\C/C=C\CCCC(=O)NCCCl | 0.0053 µM | 0.095 µM | 0.06 | 
COc1ccc(C(=O)c2c(C)n(CCN3CCOCC3)c3cc(I)ccc23)cc1 |  | 0.036 µM |  | 
O=C(NC1CCCCCC1)c1cn(Cc2ccccc2)c2ccccc2c1=O | 0.017 µM | 0.0064 µM | 2.6 | 
Nc1ccc2c(=O)cc(C(=O)NC3CCCCC3)n(Cc3ccccc3)c2n1 | 5.6 µM | 7.9 µM | 0.71 | 
COc1ccc2c(=O)c(C(=O)NC3CCCCC3)cn(CCN3CCOCC3)c2c1 | 2.92 µM | 0.079 µM | 37 | 
O=C(NC1CCCCCC1)c1cn(CCN2CCOCC2)c2ccccc2c1=O | 0.29 µM | 0.028 µM | 10.3 | 
O=c1c2cn(Cc3ccccc3)c3ccccc3c-2nn1C1CCCCC1 | 0.62 µM | 0.79 µM | 0.78 | 
O=c1c2cn(CCN3CCOCC3)c3ccccc3c-2nn1-c1ccccc1 | 2.8 µM | 2.28 µM | 1.2 | 
